Results on one molecule are retold here after PMC6605687 (The Journal of General Physiology, 2019).

Format in all cases: cell-based
In one assay the target is T1, rP2X2-3T receptors (Rattus norvegicus, UniProt P49653, C348T/C430T/C9T).
T1 sequence (P49653 1-472 C9T/C348T/C430T): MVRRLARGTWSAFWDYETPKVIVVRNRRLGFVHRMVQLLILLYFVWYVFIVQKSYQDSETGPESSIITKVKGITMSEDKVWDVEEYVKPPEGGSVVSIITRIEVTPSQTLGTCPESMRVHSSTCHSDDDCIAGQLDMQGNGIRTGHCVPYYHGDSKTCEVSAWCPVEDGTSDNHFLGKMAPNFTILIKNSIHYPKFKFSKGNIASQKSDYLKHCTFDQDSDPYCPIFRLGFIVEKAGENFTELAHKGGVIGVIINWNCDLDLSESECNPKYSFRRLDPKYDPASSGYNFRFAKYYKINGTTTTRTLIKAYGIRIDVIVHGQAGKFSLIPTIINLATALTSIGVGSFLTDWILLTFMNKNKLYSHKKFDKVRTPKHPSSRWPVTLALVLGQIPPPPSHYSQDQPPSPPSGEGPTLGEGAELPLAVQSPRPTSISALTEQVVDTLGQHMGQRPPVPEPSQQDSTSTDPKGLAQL
Description: Single channel outside-out patch-clamp recordings, HEK-293 cells. The conditions noted are these: agonist 1 µM, mean ± SEM. The method, boiled down:
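HEK-293 cells were co-transfected by calcium phosphate with rP2X2-3T DNA plus GFP DNA to mark transfected cells, then recorded within 24 h. Outside-out patches were held at −120 mV. Pipette contained 147 NaF, 10 EGTA and 10 HEPES (mM, pH 7.3). Agonist at 1, 10 or 100 µM in extracellular saline (pH 7.3) was applied by fast perfusion for 10 s per 12-s sweep, at 1-min intervals. Amplitudes came from Gaussian fits to all-points histograms, with 2–5 sweeps averaged per patch.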
In general terms: In patch-clamp work, channel activity is measured electrically.

The target in the next assay is T2, rP2X2 Val96Vah (Rattus norvegicus, UniProt P49653).
T2 sequence (P49653 1-472): T1 sequence (P49653 1-472 C9T/C348T/C430T) with T9C, T348C, T430C
In words: Two-electrode voltage clamp, oocytes expressing rP2X2 Val96Vah. The method, boiled down: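 The backbone ester was introduced by nonsense suppression. TAG-mutant rP2X2 mRNA was co-injected into Xenopus oocytes with tRNA enzymatically aminoacylated with 2-hydroxyisovaleric acid. Uncharged tRNA co-injection served as the negative control. After incubation at 18°C, two-electrode voltage clamp was done at −40 mV in ND96 (pH 7.4). ATP concentration-response data were normalised and Hill-fitted for EC50 and nH, given as mean ± SEM.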
For orientation: Two-electrode voltage clamp is typically applied to oocytes expressing channels or transporters.

Another assay concerns the target T3, rP2X2 Lys188Arg (Rattus norvegicus, UniProt P49653, K188R).
T3 sequence (P49653 1-472 K188R): T1 sequence (P49653 1-472 C9T/C348T/C430T) with T9C, K188R, T348C, T430C
Description: Two-electrode voltage clamp, oocytes expressing rP2X2 Lys188Arg. The procedure, abridged:
(§1)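 Mutations were made by site-directed mutagenesis. Xenopus oocytes were injected with rP2X2 mRNA and incubated in L-15 at 18°C. Two-electrode voltage clamp was done 1–2 days later at −40 mV under ND96 perfusion (pH 7.4). ATP concentration-response currents were normalised and fitted to a one-component Hill equation for EC50 and Hill coefficient. Results are mean ± SEM, tested by one-way ANOVA with Dunnett's test against WT.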

The target of assay [1] is T4, rat P2X2 receptor (rP2X2R) WT (Rattus norvegicus, UniProt P49653).
T4 sequence (P49653 1-472): T1 sequence (P49653 1-472 C9T/C348T/C430T) with T9C, T348C, T430C
The procedure, abridged:
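Collagenase-digested Xenopus oocytes were injected with WT rP2X2 mRNA (30 ng) and kept in L-15 at 18°C. Two-electrode voltage clamp was done 1–2 days later at −40 mV in ND96 (pH 7.4). Agonists were freshly dissolved in ND96 at pH 7.4. Responses were normalised to 1 mM ATP current in the same cell, and Hill fits gave EC50 and nH. Relative efficacy is the agonist maximal current versus 1 mM ATP. Results are mean ± SEM, compared by one-way ANOVA with Dunnett's test.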

In the next assay the target is T5, rP2X2 Lys71Arg (Rattus norvegicus, UniProt P49653, K71R).
T5 sequence (P49653 1-472 K71R): T1 sequence (P49653 1-472 C9T/C348T/C430T) with T9C, K71R, T348C, T430C
In words: Two-electrode voltage clamp, oocytes expressing rP2X2 Lys71Arg. The procedure, abridged:
as §1

Where a chain is given by its changes, count along the chain named.

Usually EC50 stands for the concentration giving half of the maximal effect. Regarding `Nc1ncnc2c1ncn2[C@@H]1O[C@H](COP(=O)(O)OP(=O)(O)OP(=O)(O)O)[C@@H](O)[C@H]1O` [ATP, Adenosine 5′-triphosphate], the “SDopen (SD of the open state amplitude)” value on rP2X2-3T receptors was 1.02 ± 0.1. The EC50 on rP2X2 Val96Vah was found to be 27 ± 2 µM; on rP2X2 Lys188Arg, 57 ± 8 µM; in assay [1], 32 ± 4 µM; at rP2X2 Lys71Arg, 370 ± 40 µM. For the same molecule, the “Effect of Vah incorporation on EC50 (in words)” value at rP2X2 Val96Vah (Val96Vah compared with WT) is listed as “did not affect the ATP EC50”.
